# Assay results: PubChem BioAssay
# Calls of active or inactive are those of the source.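 The calls were made as follows, unless noted: active = Her2 level under about 52% in both replicate screens, with viability over 70% of control (limit read from the data); inconclusive = Her2 under the limit in one screen only, or viability under 70%; inactive = Her2 level above the set limit.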
# Assays:
# [1] = biological target: Pantothenate synthetase (Mycobacterium tuberculosis (strain ATCC 25618 / H37Rv)) (UniProt P9WIL5); test: Recombinant Mtb pantothenate synthetase (PanC) inhibitors, coupled enzyme, confirmatory (AID 375; call rule not given here;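 also: 0% = full reaction with vehicle and 100% = no enzyme background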); settings: coupled enzyme assay; at 10 µM, stronger effect = higher value
# [2] = reducers of endogenous Her2 protein level, primary screen, SKBR3 breast tumor cells, AlphaScreen, ATP viability (AID 461); settings: 18-24 h, measured here: SKBR3 viability, ATP luminescence, at 10 µM;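 as to Her2 level: lower value means less Her2 protein in the cells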;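 as to viability: percent of carrier control wells set as 100% viability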
# [3] = biological target: Receptor tyrosine-protein kinase erbB-2 (Homo sapiens) (UniProt P04626); test: as above; settings: 18-24 h, at 10 µM, stronger effect = lower value
# [4] = SK-BR-3 cell growth inhibitors, pilot screen, 24 h, human (AID 572;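 active = viability at or below 10% of carrier control in both of two separate runs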;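 also: compound exposure lasted between 18 and 24 h rather than exactly 24 h; 100% = carrier-treated control wells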); settings: SK-BR-3 viability, CellTiter-Glo luminescence, at 10 µM, stronger effect = lower value
# [5] = HUVEC growth inhibition – cell-based, human, primary screen (AID 575;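 active = viability at or below 30% in both replicate assays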;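 also: 100% = median of untreated cell wells with 0.1% DMSO on each plate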); settings: HUVEC proliferation, CellTiter-Glo luminescence, 72 h; at 10 µM; stronger effect = lower value
# Method in brief: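 Assay system: Primary human umbilical vein endothelial cells | Quantity: 1250 cells per well | Medium: Supplemented EBM, 2% fetal bovine serum | Detection: CellTiter-Glo luminescence measuring cellular ATP | Read-out: % viability vs DMSO wells | Plate: Collagen-coated 384-well format | Times: 72 h exposure, 37 °C, 5% CO2, 30 min RT equilibration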
# [6] = growth inhibitors of H69AR lung tumor, primary screen, human, duplicate replicates (AID 580;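 active = viability at or under a set limit in both replicates, limit being median viability minus 3 SD, cut at about 48% in these data, passing the limit was not always enough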;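 also: 100% = mean luminescence of untreated wells and 0% = no signal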); settings: H69AR lung tumor cells viability, ATP luminescence, 72 h; at 10 µM; stronger effect = lower value
# [7] = reversal of MRP1-mediated doxorubicin resistance, pilot screen, H69AR cells, doxorubicin co-treatment (AID 601;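 active = viability loss from added drug above about 55%, and viability with drug at most 40%, in both replicates, limit read from the data, passing the limit was not always enough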); settings: CellTiter-Glo, 72 h, at 10 µM; for differential viability (reversal): stronger effect = higher value
# [8] = 384-well plate pilot, post-Golgi transport modulator project, inhibition of yeast transport mutant growth (AID 636; in the data active = inhibition above about 31%); settings: absorbance 615 nm, about 18 h, stronger effect = higher value
# [9] = growth suppression of yeast trafficking mutant, preliminary HTS, modulators of trafficking downstream of Golgi apparatus project, 1536-format plate, OD 615 nm (AID 637; in the data active = inhibition above about 30%); settings: yeast transport mutant growth, absorbance 615 nm, 18 h; stronger effect = higher value
# [10] = H69AR cells + 2 uM doxorubicin, measured here: viability with 2 uM doxorubicin, stronger effect = lower value
# [11] = H69AR cells, compound alone cytotoxicity
# Pantothenate synthetase (Mycobacterium tuberculosis (strain ATCC 25618 / H37Rv)), sequence (P9WIL5 whole entry, looked up): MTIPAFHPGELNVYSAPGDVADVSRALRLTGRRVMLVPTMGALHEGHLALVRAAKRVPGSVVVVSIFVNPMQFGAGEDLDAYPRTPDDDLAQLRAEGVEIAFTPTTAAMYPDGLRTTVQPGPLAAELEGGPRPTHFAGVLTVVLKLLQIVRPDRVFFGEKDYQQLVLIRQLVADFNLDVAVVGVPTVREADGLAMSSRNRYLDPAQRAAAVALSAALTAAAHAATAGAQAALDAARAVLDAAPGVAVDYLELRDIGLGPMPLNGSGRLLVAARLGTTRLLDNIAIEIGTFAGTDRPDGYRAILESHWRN
# Receptor tyrosine-protein kinase erbB-2 (Homo sapiens), sequence (P04626 whole entry, looked up): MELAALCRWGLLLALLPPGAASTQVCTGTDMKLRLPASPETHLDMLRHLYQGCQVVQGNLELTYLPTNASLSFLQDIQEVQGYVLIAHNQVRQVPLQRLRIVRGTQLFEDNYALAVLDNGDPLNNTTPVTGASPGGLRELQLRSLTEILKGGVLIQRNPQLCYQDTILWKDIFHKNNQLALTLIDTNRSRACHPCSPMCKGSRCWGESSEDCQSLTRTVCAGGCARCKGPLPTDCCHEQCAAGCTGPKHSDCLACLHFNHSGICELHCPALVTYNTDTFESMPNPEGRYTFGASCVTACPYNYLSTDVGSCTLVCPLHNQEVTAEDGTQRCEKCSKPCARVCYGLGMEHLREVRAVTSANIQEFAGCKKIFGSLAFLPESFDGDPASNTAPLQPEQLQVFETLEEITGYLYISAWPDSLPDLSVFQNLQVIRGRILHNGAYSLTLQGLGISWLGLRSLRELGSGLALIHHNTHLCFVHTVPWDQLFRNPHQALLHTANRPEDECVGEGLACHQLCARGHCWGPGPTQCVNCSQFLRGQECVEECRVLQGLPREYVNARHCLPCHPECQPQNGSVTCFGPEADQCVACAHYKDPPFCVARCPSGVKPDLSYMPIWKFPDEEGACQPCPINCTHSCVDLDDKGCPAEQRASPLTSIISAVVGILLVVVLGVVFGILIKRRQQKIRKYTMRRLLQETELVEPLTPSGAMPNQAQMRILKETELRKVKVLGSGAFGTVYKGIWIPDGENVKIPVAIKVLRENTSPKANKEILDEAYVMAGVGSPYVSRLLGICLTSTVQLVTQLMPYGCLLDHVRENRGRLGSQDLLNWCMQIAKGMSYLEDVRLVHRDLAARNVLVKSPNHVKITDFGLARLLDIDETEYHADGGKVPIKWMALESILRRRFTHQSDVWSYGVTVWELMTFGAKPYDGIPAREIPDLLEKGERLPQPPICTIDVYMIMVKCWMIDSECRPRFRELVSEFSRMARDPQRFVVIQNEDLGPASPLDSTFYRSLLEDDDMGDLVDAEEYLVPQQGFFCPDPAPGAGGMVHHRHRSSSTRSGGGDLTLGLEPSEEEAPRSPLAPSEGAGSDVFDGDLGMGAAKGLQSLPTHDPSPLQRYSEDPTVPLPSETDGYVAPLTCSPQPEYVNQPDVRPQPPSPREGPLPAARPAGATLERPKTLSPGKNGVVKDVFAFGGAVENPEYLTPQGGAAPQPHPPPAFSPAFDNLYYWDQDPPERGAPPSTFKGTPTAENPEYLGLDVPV
SMILES,inhibition [1],viability [2] [%],Her2 level [3],viability [4],viability [5],viability [6],differential viability (reversal) ([7]; H69AR cells + 2 uM doxorubicin),"viability [7, 10] [%]","viability [7, 11] [%]",inhibition [8],inhibition [9]
c1cncc(CNC2=NCCCCC2)c1,1% (inactive),80.5,106% (inactive),80.5% (inactive),96.6% (inactive),97.4% (inactive),6.13% (inactive),91.3,97.4,-0.78% (inactive),-4.92% (inactive)
Cc1ccc(C)c(NC2=NCCCS2)c1,0% (inactive),108,89.5% (inactive),108% (inactive),91.9% (inactive),104% (inactive),11.3% (inactive),92.9,104,-8.08% (inactive),-1.59% (inactive)
C=CCn1c(O)c(C(C)=NCc2cccnc2)c(=O)[nH]c1=O,0% (inactive),104,113% (inactive),104% (inactive),88.1% (inactive),92.2% (inactive),4.8% (inactive),87.4,92.2,-6.49% (inactive),-1.33% (inactive)
COC(=O)CC1(Cc2ccccc2)C(=O)NC(=O)NC1=O,0% (inactive),92.5,96.5% (inactive),92.5% (inactive),86.8% (inactive),102% (inactive),13.1% (inactive),88.4,102,-5.07% (inactive),-0.98% (inactive)
Cc1cc(C)c(C(=O)CN2CCOCC2)c(C)c1,2% (inactive),105,98.5% (inactive),105% (inactive),83.7% (inactive),74% (inactive),-6.78% (inactive),80.7,74,-5.19% (inactive),-0.33% (inactive)
Cc1cc(NC(=O)COC(=O)c2c(C)nn(Cc3ccccc3)c2Cl)no1,0% (inactive),96,102% (inactive),96% (inactive),79.2% (inactive),105% (inactive),19% (inactive),86,105,-4.27% (inactive),-8.03% (inactive)
Cc1cc(N2C(=O)C3CCCN3C2c2cccc(Cl)c2)no1 (stereo not given),4% (inactive),95,96.5% (inactive),95% (inactive),89.3% (inactive),109% (inactive),21% (inactive),88,109,-0.13% (inactive),-0.97% (inactive)
O=C(C1CCCN(S(=O)(=O)c2cccc3nsnc23)C1)N1CCC2(CC1)OCCO2 (stereo not given),0% (inactive),97,100% (inactive),97% (inactive),100% (inactive),81.6% (inactive),-16.9% (inactive),98.5,81.6,-5% (inactive),1.33% (inactive)
Cc1oc2ccc(OC(=O)N(C)C)cc2c1C(=O)OC(C)C,0% (inactive),96,87.5% (inactive),96% (inactive),92.4% (inactive),107% (inactive),11.3% (inactive),95.8,107,-3.24% (inactive),10.2% (inactive)
Cn1c(C(=O)N2CCC3(CC2)OCCO3)cc2c(=O)n(C)c3ccccc3c21,0% (inactive),108,82.5% (inactive),108% (inactive),80.2% (inactive),80.6% (inactive),-5.79% (inactive),86.4,80.6,-3.82% (inactive),-5.45% (inactive)
Cn1c(O)c(C=NCc2ccco2)c(=O)n(C)c1=O,0% (inactive),106,96% (inactive),106% (inactive),96.8% (inactive),95.1% (inactive),5% (inactive),90.1,95.1,-4.53% (inactive),14.7% (inactive)
O=C1CC(N2CCC(n3c(=O)[nH]c4ccccc43)CC2)C(=O)N1c1ccc(F)cc1 (stereo not given),5% (inactive),93.5,67.5% (inactive),93.5% (inactive),80.7% (inactive),103% (inactive),3.01% (inactive),100,103,-4.74% (inactive),-6.5% (inactive)
CCOC(=O)C(O)(c1ccc(N(CC)C(=O)OC)cc1)C(F)(F)F (stereo not given),0% (inactive),99.5,105% (inactive),99.5% (inactive),110% (inactive),109% (inactive),20.5% (inactive),88.3,109,-5.53% (inactive),5.74% (inactive)
CC#CP(=O)(OCC)C(O)(c1ccccc1)C(F)(F)F (stereo not given),0% (inactive),91,85% (inactive),91% (inactive),96.7% (inactive),96.9% (inactive),14.4% (inactive),82.5,96.9,-2.93% (inactive),2.13% (inactive)
Oc1ccc(C2NCc3ccccc3-n3cccc32)cc1Cl (stereo not given),0% (inactive),98.5,74.5% (inactive),98.5% (inactive),112% (inactive),83.8% (inactive),1.1% (inactive),82.7,83.8,-6.18% (inactive),-3.17% (inactive)
CCCCn1c(O)c(C=NC2CCCCC2N)c(=O)[nH]c1=O (stereo not given),0% (inactive),128,96.5% (inactive),128% (inactive),92.6% (inactive),79.3% (inactive),4.94% (inactive),74.4,79.3,-2.6% (inactive),1.43% (inactive)
CC12CCCCC1=[N+]([O-])CN2O (stereo not given),5% (inactive),102,112% (inactive),102% (inactive),109% (inactive),105% (inactive),15.9% (inactive),89.4,105,-1.33% (inactive),8.71% (inactive)
O=c1[nH]c(=O)n(CCc2ccccc2)c(O)c1C=NCCN1CCNCC1,6% (inactive),99,91.5% (inactive),99% (inactive),108% (inactive),93% (inactive),1.67% (inactive),91.3,93,-1.58% (inactive),5.16% (inactive)
COc1cc(C2NCc3ccccc3-n3cccc32)ccc1O (stereo not given),0% (inactive),104,102% (inactive),104% (inactive),105% (inactive),101% (inactive),9.64% (inactive),90.9,101,-5.79% (inactive),-1.27% (inactive)
O=c1[nH]c(=O)n(Cc2ccccc2)c(O)c1C=NCCCO,8% (inactive),100,96.5% (inactive),100% (inactive),94.1% (inactive),117% (inactive),27.1% (inactive),89.9,117,-6.13% (inactive),-0.65% (inactive)
Nc1ccc(C2(c3ccc(N)cc3)CN3CCC2CC3)cc1,0% (inactive),120,88% (inactive),120% (inactive),85.5% (inactive),106% (inactive),6.37% (inactive),100,106,-5.75% (inactive),0% (inactive)
COC(=O)c1c(C)n(Cc2ccc3c(c2)OCO3)c2ccc(O)cc12,6% (inactive),116,95% (inactive),116% (inactive),54.5% (inactive),105% (inactive),5.33% (inactive),100,105,-3.6% (inactive),-1.94% (inactive)
Cc1[nH]c2c(Cl)cccc2c1CCN,0% (inactive),97.5,85.5% (inactive),97.5% (inactive),84.4% (inactive),13.2% (active),-69.9% (inactive),83.1,13.2,-4.67% (inactive),5.9% (inactive)
COc1ccc(CN2CCN(C(=O)Cc3ccccc3)CC2)c(OC)c1,0% (inactive),93,90% (inactive),93% (inactive),89.9% (inactive),97.3% (inactive),9.87% (inactive),87.4,97.3,-6.08% (inactive),1.59% (inactive)
COCCOC(=O)C1=C(N)Oc2c(c(=O)oc3ccccc23)C1c1ccncc1 (stereo not given),10% (inactive),122,72% (inactive),122% (inactive),98.5% (inactive),92% (inactive),4.34% (inactive),87.7,92,-2.76% (inactive),-2.22% (inactive)
CC(=NCc1cccnc1)c1c(O)n(Cc2ccccc2)c(=O)[nH]c1=O,1% (inactive),91.5,90.5% (inactive),91.5% (inactive),92.6% (inactive),93.5% (inactive),-4.79% (inactive),98.3,93.5,-0.27% (inactive),2.95% (inactive)
CC(C)C(=O)c1cn(Cc2ccccc2C#N)c2ccccc12,8% (inactive),98,100% (inactive),98% (inactive),97% (inactive),82.8% (inactive),-7.5% (inactive),90.3,82.8,-4.53% (inactive),3.97% (inactive)
COc1ccc(N2CCN(CCCN)CC2)cc1,0% (inactive),94.5,88% (inactive),94.5% (inactive),72.6% (inactive),81.5% (inactive),3.81% (inactive),77.7,81.5,-0.91% (inactive),-1.27% (inactive)
N#Cc1ccccc1Cn1cc(C(=O)c2ccco2)c2ccccc21,0% (inactive),98.5,96% (inactive),98.5% (inactive),105% (inactive),82% (inactive),-3.02% (inactive),85,82,-4.32% (inactive),14.5% (inactive)
C=CCn1c(O)c(C=NCCN(C)C)c(=O)[nH]c1=O,0% (inactive),97.5,108% (inactive),97.5% (inactive),110% (inactive),97.2% (inactive),3.12% (inactive),94.1,97.2,-0.39% (inactive),-0.98% (inactive)
